Data on 1 compound can be found in ChEMBL document CHEMBL4732078 (Eur J Med Chem, 2021).

Structures are written as SMILES. Calls of active or inactive are those of the source. The rule behind the calls is not given here.

A short description of data set [1]: Metabolic stability in rat hepatocytes assessed as intrinsic clearance. The format is ADME, cell-based, Hepatocyte. The conditions noted are these: read-out: CLH.
Data set [2] addresses T1, Phosphatidylinositol 4,5-bisphosphate 3-kinase catalytic subunit alpha isoform (Homo sapiens, UniProt P42336). In words: Inhibition of PI3Kalpha in human U87MG cells assessed as reduction in rhIGF1-stimulated AKT phosphorylation at Ser473 treated for 1 hr followed by incubation with IGF1 for 10 mins by western blot analysis. The format is cell-based. The conditions noted are these: U-87 MG, dose 0.01-1 µM, time 70.0 min. In short, it runs like this:
(§1)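 U87MG or Rh30 cells held 24 h in serum-free medium, exposed to compound for 1 h, then stimulated with 50 ng/ml IGF-I for 10 min. Lysates blotted for Akt, pAkt T308 and pAkt S473.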
Background: In western blotting, separated proteins are transferred to a membrane and probed.

The target in data set [3] is T1, Phosphatidylinositol 4,5-bisphosphate 3-kinase catalytic subunit alpha isoform. Nature of the data set: Inhibition of PI3Kalpha (unknown origin) transfected in human Rh30 cells assessed as reduction in AKT phosphorylation at Thr308 residue at 14 nM by western blot analysis. The format is cell-based. The procedure, abridged: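 Rh30 cells ectopically expressing membrane-anchored, N-terminally myristoylated, constitutively active p110α, β, γ or δ. Akt phosphorylation assessed by Western blot; lysates made in RIPA buffer, equal protein heated at 95 °C for 10 min in SDS loading buffer.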

Data set [4] has the same target. In words: Inhibition of PI3Kalpha in human Rh30 cells assessed as reduction in rhIGF1-stimulated AKT phosphorylation at Thr308 treated for 1 hr followed by incubation with IGF1 for 10 mins by western blot analysis. The format is cell-based. The following applies: dose 0.01-1 µM, time 70.0 min. In short, it runs like this: as §1
Data set [5] can be described thus: Metabolic stability in mouse hepatocytes assessed as intrinsic clearance. The format is ADME, cell-based, Hepatocyte. The conditions noted are these: read-out: CLH.
A short description of data set [6]: Metabolic stability in rat hepatocytes assessed as half life. The format is ADME, cell-based, Hepatocyte.
In data set [7] the test system is SK-OV-3. In words: Antitumor activity against human SK-OV-3 cells xenografted in BALB/cA nude mouse assessed as tumor growth at 10 mg/kg, po administered once a day for 21 days and measured twice per week. The format is functional. The conditions noted are these: dose 10 mg/kg/day; time 21 day. The procedure, abridged:
(§2)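 Female BALB/cA nude mice, 4–5 weeks old. SKOV-3 xenografts passaged once in vivo, then 1.5 mm³ fragments implanted s.c. in the right flank by trocar. At about 100 mm³ mice were randomized to vehicle or drug given orally once daily. Tumor size and body weight measured twice weekly; V = length × width²/2.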

Data set [8] is described as follows: Inhibition of human PI3K p110alpha H1047R mutant/p85alpha using PIP2 as substrate incubated for 30 mins in presence of ATP by HTRF assay. For orientation: TR-FRET usually uses a lanthanide donor and a delayed reading to cut background.
For data set [9], the target named is CYP450 (isoform not stated) (Homo sapiens, UniProt P04798+P05177+P05181+P08684+P10632+P10635+P11509+P11712+P13584+P20813+P20815+P20853+P24462+P24903+P33260+P33261+P51589+P78329+P98187+Q02928+Q08477+Q16678+Q16696+Q5TCH4+Q6VVX0+Q7Z449+Q8TAV3+Q96SQ9+Q9HB55). In words: Inhibition of CYP450 (unknown origin). The format is ADME, protein assay.
Data set [10] is described as follows: Metabolic stability in cynomolgus monkey hepatocytes assessed as half life. The format is ADME, cell-based, Macaca fascicularis, Hepatocyte.
The subject of data set [11] is SK-OV-3. In words: Antitumor activity against human SK-OV-3 cells xenografted in BALB/cA nude mouse assessed as tumor growth at 20 mg/kg, po administered once a day for 21 days and measured twice per week. The format is functional. The conditions noted are these: dose 20 mg/kg/day; time 21 day. In short, it runs like this:
as §2
(Xenograft models place foreign cells or tissue in a host animal.)

Data set [12] relates to SK-OV-3. Nature of the data set: Antitumor activity against human SK-OV-3 cells xenografted in BALB/cA nude mouse assessed as tumor growth at 5 mg/kg, po administered once a day for 21 days and measured twice per week. The conditions noted are these: dose 5 mg/kg/day; time 21 day. The format is functional. In short, it runs like this: as §2
The target of data set [13] is T1, Phosphatidylinositol 4,5-bisphosphate 3-kinase catalytic subunit alpha isoform. In words: Inhibition of human PI3Kalpha using PIP2 as substrate in presence of ATP measured after 30 mins by HTRF assay. The procedure, abridged: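 HTRF kit assay. Enzyme incubated with 10 μM PIP2; reaction started by adding ATP and run 30 min at room temperature, then stop solution and detection mix added and luminescence read. Compounds kept as 10 mM DMSO stocks.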

The species named for data set [14] is Homo sapiens. Nature of the data set: Selectivity index, ratio of IC50 for human PI3Kgamma R459Q mutant to IC50 for human PI3Kalpha by HTRF assay. In short, it runs like this:
(§3)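 The PI3K isoforms were assayed with an HTRF kit. Each enzyme was incubated in assay buffer containing 10 μM PIP2, and the reaction was started with ATP and run 30 min at room temperature. Stop solution and detection mix were then added and light emission was read. IC50 values were averages of at least 3 separate determinations, and each index is the ratio of IC50 values.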

The nature of data set [15]: Toxicity in 6 hrs fasted BALB/cA nude mouse xenografted with human SK-OV-3 cells assessed as blood glucose tolerance at 5 to 20 mg/kg, po administered once a day for 18 days and measured upto 2 hrs post-last dose by oral glucose tolerance test. The format is organism-based. The conditions noted are these: in vivo, 432 h, dose 5-20 mg/kg/day, time 18 day. In short, it runs like this: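 Female BALB/cA nude mice, 4–5 weeks old, carried s.c. SKOV-3 xenograft fragments. They were dosed orally once daily for 18 days with vehicle or compound, then fasted 6 h and given glucose orally at 2 g/kg. Blood was sampled at set times up to 2 h, and glucose was measured with a blood glucose meter.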

The next data set concerns the target PI3K p110 beta/p85 alpha (Homo sapiens, UniProt P42338). In words: Inhibition of human PI3K p110beta/p85alpha using PIP2 as substrate incubated for 30 mins in presence of ATP measured after 30 mins by HTRF assay.
For data set [16], the target named is T1, Phosphatidylinositol 4,5-bisphosphate 3-kinase catalytic subunit alpha isoform. In words: Inhibition of PI3Kalpha in human Rh30 cells assessed as reduction in rhIGF1-stimulated AKT phosphorylation at Ser473 treated for 1 hr followed by incubation with IGF1 for 10 mins by western blot analysis. The format is cell-based. The conditions noted are these: dose 0.01-1 µM, time 70.0 min. In short, it runs like this:
as §1

The subject of the next data set is Mus musculus. In words: In vivo inhibition of PI3Kalpha in BALB/cA nude mouse xenografted with human SK-OV-3 cells assessed as reduction in AKT phosphorylation at Ser473 residue in tumor at 5 mg/kg, po measured after 4 to 8 hrs by Western blot analysis. The following applies: time 4-8 hrs. The format is functional, organism-based. The procedure, abridged: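 Nude mice carrying SKOV-3 xenografts of 200 mm³ got a single oral 5 mg/kg dose. Tumors were collected at 0, 2, 4 or 8 h, homogenized, and pAkt S473 probed by Western blot.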

Data set [17] is filed under the species Homo sapiens. In words: Selectivity index, ratio of IC50 for human PI3K p110beta/p85alpha to IC50 for human PI3Kalpha by HTRF assay. The procedure, abridged:
as §3

The test system of a further data set is PC-3. Nature of the data set: Antiproliferative activity against human PC-3 cells assessed as reduction in cell viability after 72 hrs by sulforhodamine B assay. The format is functional, cell-based. The conditions noted are these: PC-3, 72 h. The procedure, abridged: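 SRB assay. Exponentially growing cells seeded at 3000–5000/well, compounds added serially diluted after 24 h, cultured 72 h. Cells fixed with 10% TCA, stained with SRB, dye dissolved in 10 mM Tris-HCl, absorbance read at 560 nm. Inhibition = (ODcontrol − ODtreated)/ODcontrol × 100%. IC50 is the mean of at least three independent tests.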

Data set [18] is described as follows: Oral bioavailability in rat at 10 mg/kg. The conditions noted are these: in vivo. The format is ADME, organism-based. In short, it runs like this: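 Male rats were dosed orally at 10 mg/kg, with a parallel i.v. arm at 5 mg/kg. Plasma PK parameters were derived, including Cmax, Tmax, T1/2 and AUC0-∞, with oral bioavailability (F) reported against the i.v. arm.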

The species entered for data set [19] is Homo sapiens. In words: Selectivity index, ratio of IC50 for human PI3K p110delta/p85alpha to IC50 for human PI3Kalpha by HTRF assay. The procedure, abridged:
as §3

T1 sequence (P42336 whole entry, canonical isoform): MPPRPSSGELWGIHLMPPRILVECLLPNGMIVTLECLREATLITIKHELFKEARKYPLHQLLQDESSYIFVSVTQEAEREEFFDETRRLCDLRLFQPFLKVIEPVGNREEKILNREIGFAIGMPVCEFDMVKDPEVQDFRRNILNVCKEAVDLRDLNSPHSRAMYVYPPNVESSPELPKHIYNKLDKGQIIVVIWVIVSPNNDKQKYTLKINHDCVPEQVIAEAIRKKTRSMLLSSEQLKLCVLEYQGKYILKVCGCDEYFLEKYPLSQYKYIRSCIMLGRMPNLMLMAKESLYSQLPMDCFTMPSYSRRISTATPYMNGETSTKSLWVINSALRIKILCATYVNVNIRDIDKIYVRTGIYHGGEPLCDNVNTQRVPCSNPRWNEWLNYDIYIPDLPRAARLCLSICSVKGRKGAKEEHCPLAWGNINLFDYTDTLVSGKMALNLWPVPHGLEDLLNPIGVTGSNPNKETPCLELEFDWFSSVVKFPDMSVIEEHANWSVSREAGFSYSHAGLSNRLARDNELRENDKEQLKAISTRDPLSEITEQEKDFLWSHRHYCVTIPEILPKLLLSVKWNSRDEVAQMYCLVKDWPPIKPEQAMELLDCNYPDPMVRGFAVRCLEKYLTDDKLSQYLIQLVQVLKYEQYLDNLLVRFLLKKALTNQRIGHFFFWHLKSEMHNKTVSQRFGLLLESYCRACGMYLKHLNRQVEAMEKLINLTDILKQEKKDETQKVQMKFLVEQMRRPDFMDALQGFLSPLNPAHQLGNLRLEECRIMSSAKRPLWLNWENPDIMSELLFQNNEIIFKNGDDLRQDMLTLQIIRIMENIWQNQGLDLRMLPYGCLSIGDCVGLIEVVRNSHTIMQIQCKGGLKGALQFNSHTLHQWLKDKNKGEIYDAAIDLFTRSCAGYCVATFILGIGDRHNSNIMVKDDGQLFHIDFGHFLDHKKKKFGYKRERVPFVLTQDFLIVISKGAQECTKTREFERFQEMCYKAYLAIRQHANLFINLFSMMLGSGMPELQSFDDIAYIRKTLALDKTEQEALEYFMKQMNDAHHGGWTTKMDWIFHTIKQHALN
Sequence of PI3K p110 beta/p85 alpha (P27986 whole entry, canonical isoform): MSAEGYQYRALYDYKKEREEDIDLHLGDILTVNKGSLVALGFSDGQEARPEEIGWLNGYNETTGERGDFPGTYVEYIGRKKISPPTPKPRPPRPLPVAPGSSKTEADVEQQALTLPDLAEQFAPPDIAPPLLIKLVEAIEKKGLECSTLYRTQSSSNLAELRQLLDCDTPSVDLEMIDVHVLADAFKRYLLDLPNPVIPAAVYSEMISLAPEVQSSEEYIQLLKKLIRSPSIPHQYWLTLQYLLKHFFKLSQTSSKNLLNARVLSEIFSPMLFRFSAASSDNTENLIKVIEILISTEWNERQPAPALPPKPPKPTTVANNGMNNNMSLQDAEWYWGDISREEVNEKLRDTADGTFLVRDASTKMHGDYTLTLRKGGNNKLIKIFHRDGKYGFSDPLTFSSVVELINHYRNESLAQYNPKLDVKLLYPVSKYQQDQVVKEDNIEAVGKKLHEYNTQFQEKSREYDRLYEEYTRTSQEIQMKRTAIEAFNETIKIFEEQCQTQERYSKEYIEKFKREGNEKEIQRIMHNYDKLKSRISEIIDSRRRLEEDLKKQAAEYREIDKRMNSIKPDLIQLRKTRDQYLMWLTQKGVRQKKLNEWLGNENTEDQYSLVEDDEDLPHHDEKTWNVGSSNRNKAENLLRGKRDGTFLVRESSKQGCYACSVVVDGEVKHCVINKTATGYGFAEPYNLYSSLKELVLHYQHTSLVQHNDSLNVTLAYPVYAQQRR
Sequence of PI3K p110 beta/p85 alpha (P42338 whole entry, canonical isoform): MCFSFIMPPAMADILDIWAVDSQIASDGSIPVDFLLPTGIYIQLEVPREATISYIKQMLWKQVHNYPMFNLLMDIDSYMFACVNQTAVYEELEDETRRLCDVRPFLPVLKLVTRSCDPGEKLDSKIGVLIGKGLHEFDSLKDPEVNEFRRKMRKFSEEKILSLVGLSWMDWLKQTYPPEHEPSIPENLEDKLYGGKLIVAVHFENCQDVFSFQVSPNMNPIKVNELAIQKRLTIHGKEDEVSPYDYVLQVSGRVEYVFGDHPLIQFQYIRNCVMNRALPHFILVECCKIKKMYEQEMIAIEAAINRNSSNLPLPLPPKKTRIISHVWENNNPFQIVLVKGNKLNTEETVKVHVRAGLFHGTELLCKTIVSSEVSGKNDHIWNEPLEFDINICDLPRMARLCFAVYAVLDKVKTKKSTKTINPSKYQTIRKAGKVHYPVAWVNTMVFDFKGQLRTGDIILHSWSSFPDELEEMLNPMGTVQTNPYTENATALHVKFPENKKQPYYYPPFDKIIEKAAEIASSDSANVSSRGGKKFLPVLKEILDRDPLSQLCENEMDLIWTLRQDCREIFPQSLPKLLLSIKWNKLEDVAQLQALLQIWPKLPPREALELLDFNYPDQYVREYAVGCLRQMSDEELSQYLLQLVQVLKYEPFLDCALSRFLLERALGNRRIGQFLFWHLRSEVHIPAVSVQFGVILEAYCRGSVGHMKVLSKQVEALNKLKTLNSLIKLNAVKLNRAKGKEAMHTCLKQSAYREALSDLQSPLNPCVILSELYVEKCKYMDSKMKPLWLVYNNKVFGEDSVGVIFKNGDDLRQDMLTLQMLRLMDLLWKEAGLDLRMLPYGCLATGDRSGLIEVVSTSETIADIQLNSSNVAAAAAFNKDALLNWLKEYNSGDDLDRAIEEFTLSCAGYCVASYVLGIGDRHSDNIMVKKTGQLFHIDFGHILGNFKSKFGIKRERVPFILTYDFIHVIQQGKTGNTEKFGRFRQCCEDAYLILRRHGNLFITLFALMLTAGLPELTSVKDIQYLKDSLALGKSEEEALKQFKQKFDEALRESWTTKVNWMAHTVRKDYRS

By half-life is commonly meant the time in which the quantity being followed falls by half. Broadly, the IC50 is the midpoint of a concentration-inhibition curve. Usually bioavailability stands for dose-corrected exposure relative to a reference, in per cent. As for `COC(=O)Nc1cc(C(F)(F)F)c(-c2nc(N3CCOCC3)c3cc(CN4CCN(S(C)(=O)=O)CC4)cn3n2)cn1` [RISOVALISIB], the values for the CLint scaled in [1] and in data set [5] were 16.9 mL/min/kg and 21.6 mL/min/kg, respectively. Also, the inhibition entry in data set [2], in [4] and in [16] was “Dose-dependent effect” each time. The inhibition result in data set [3] was “Active”. Besides, the half-life in data set [6] was found to be 147 min; in data set [10], 43 min. Moreover, the Activity with SK-OV-3 [7] is 48.1%; in the data set with SK-OV-3 [11] it was 37%; in the data set with SK-OV-3 [12] it was 67.4%; in data set [15], “Non-Toxic”. For the same compound, the IC50 in data set [8] was 8.4 nM; in data set [9], more than 30 µM; in data set [13] it was 5.9 nM; on PI3K p110 beta/p85 alpha it was 598 nM; with PC-3, less than 1000 nM. Besides, the figures for the Ratio IC50 in the data set listed under Homo sapiens [14], in the data set listed under Homo sapiens [17] and in the data set filed under Homo sapiens [19] were 38, 101 and 13, respectively. Moreover, in the data set with Mus musculus, the inhibition entry was “inactive”. In data set [18], this compound registered a bioavailability of 36.9%.
